A selection: hits, their analogues and other compounds. The true share with any hit is near 0.79%.
bIAP act: increases bovine intestinal alkaline phosphatase activity; purified bovine IAP, CDP-star luminescence, 30 min; active compounds read high; fold of DMSO-control signal, blank-subtracted; activation factor at 20 µM; 0.17% of 200,000 active;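 active = activation factor of 2 or more at 20 µM, a signal rise over negative controls twice the positive control's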
hIAP act: human IAP activation; AID 2524; 0.16% of 330,000 active; purified human IAP, CDP-Star luminescence, 30 min; active compounds read high; 1 = vehicle-only enzyme, 0 = enzyme-free background; activation factor at 10 µM;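 active = activation factor of the enzyme at least 2-fold when tested at 20 µM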
Target sequence (P09923 whole entry, looked up): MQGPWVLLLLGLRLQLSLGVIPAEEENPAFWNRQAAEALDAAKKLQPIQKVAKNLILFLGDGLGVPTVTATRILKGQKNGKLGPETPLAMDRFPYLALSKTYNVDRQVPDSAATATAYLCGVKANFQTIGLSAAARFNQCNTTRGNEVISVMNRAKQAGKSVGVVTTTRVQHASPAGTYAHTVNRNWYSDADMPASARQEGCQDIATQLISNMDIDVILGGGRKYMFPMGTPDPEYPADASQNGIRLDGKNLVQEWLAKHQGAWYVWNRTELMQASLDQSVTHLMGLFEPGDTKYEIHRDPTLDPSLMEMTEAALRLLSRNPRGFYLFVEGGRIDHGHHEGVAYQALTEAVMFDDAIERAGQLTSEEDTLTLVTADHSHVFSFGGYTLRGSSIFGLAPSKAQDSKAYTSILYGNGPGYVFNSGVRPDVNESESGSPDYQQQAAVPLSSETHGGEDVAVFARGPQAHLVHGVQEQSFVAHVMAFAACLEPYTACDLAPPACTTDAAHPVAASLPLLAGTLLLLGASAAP
hIAP inh: human IAP inhibition; AID 2544; purified IAP, CDP-Star luminescence, 30 min; 0.12% of 330,000 active; inhibition, % at 10 µM;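 active = inhibition reaching a set limit with compound at 10 µM in the primary screen, cut at about 35% in these data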
mIAP act: mouse IAP activation | muIAP, CDP-Star luminescence, 30 min; active compounds read high; 1 = vehicle-only enzyme signal, 0 = enzyme-free wells | activation factor at 10 µM | 0.24% of 330,000 active | AID 2805;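 active = activation factor of at least 2 at 20 µM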
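also added = chemiluminescent substrate CDP-Star | test system = mouse IAP enzyme | signal = chemiluminescence readout | compound = DMSO-dissolved test compounds | incubation = 30 min at room temperature | benchmarks = DMSO wells, no-enzyme wells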
mIAP inh: blocks mouse intestinal alkaline phosphatase; purified mouse IAP, CDP-Star luminescence, 30 min; inhibition, % at 10 µM; AID 2806; 0.2% of 330,000 active;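 active = inhibition of at least 40% at 10 µM in the primary screen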
bIAP inhibitor: blocks bovine intestinal alkaline phosphatase activity | purified bovine IAP, CDP-star luminescence, 30 min | inhibition, % at 20 µM | 190,000 tested, under 10 active;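 active = over 50% inhibition of intestinal alkaline phosphatase at 20 µM in the single-dose screen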
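System: Purified bovine intestinal alkaline phosphatase (IAP) enzyme | Input: IAP diluted 1/65,000,000 in the well | Also added: CDP-star chemiluminescent phosphatase substrate, 30 µM final | Dosing: 20 µM single dose | Times: Enzyme reaction for 30 min at room temperature | Detection: Luminescence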
Numbers stand for hits.

S=C(Nc1ccc(Cl)cc1)NC1CC2CCC(C1)N2Cc1ccccc1 (stereo not given) was read as bIAP act inactive, hIAP act inactive, hIAP inh inactive, mIAP act 2.26, mIAP inh inactive and bIAP inhibitor inactive.
Screening O=C(NN1C(=O)/C(=C/c2cccc(O)c2)SC1=S)c1ccccc1O returned hIAP act inactive, hIAP inh inactive, mIAP act inactive and mIAP inh inactive.
O=C(c1cc(C2CC2)nn1-c1ccccc1)N1CCN(c2ccc(O)cc2)CC1 was read as hIAP act inactive, hIAP inh inactive, mIAP act inactive and mIAP inh inactive.
For CCOc1ccccc1NC(=S)N1C2CCC1CC(NC(=O)NC13CC4CC(CC(C4)C1)C3)C2 (stereo not given) the results were bIAP act inactive, hIAP act inactive, hIAP inh inactive, mIAP act 2.12, mIAP inh inactive and bIAP inhibitor inactive.
For COc1ccc(NC(=O)Nc2ccc3c(c2)C(=O)N([C@H](C)CO)C[C@H](C)[C@@H](CN(C)C(=O)NC2CCCCC2)O3)cc1 the results were hIAP act inactive, hIAP inh inactive, mIAP act 2.4 and mIAP inh inactive.
Screening CCOc1ccc(S(=O)(=O)N2CCCCC2)cc1NC(=O)CCNC(=O)c1ccco1 returned hIAP act inactive, hIAP inh inactive, mIAP act inactive and mIAP inh inactive.
`O=C(NCCc1ccccc1)C(=O)NCC1OCCN1S(=O)(=O)c1ccc(Br)cc1` (stereo not given) gave hIAP act inactive, hIAP inh inactive, mIAP act inactive and mIAP inh inactive.
O=C(NCc1cccc2ccccc12)Nc1ccccc1 was read as bIAP act inactive, hIAP act inactive, hIAP inh inactive, mIAP act 2, mIAP inh inactive and bIAP inhibitor inactive.
Screening CCOC(=O)CCc1c(C)c2ccc3c(c2oc1=O)CN(CCCO)CO3 returned hIAP act inactive, hIAP inh inactive, mIAP act inactive and mIAP inh inactive.
Screening CC(=O)Nc1sc(N/N=C\c2ccccc2)nc1-c1cccs1 returned bIAP act inactive, hIAP act inactive, hIAP inh inactive, mIAP act inactive, mIAP inh inactive and bIAP inhibitor inactive.
`COc1ccc(NC(=O)Nc2ccc3c(c2)C(=O)N([C@H](C)CO)C[C@H](C)[C@@H](CN(C)S(=O)(=O)c2ccccc2)O3)cc1` gave hIAP act inactive, hIAP inh inactive, mIAP act 3.3 and mIAP inh inactive.
Screening Cc1c(/C=N/NC(=O)CNc2ccccc2)c2ccccn2c1C(=O)c1ccc(Cl)cc1 returned bIAP act 10, hIAP act inactive, hIAP inh inactive, mIAP act inactive, mIAP inh inactive and bIAP inhibitor inactive.
Screening S=C(NCCN(C1CCCCC1)C1CCCC1)Nc1cccc(Cl)c1 returned hIAP act inactive, hIAP inh inactive, mIAP act 2.02 and mIAP inh inactive.
For COc1ccc(CNC(=O)C2CCN(C(=O)c3csc(Nc4ccc(C)cc4)n3)CC2)cc1 the results were hIAP act inactive, hIAP inh inactive, mIAP act inactive and mIAP inh inactive.
For S=C(Nc1cccc(Cl)c1)NC1CC2CCCC(C1)N2C1CCCC1 (stereo not given) the results were bIAP act inactive, hIAP act inactive, hIAP inh inactive, mIAP act 2.2, mIAP inh inactive and bIAP inhibitor inactive.
`Cc1ccc(NC(=O)COC(=O)c2ccc[n+]([O-])c2)c(Br)c1` gave hIAP act inactive, hIAP inh inactive, mIAP act inactive and mIAP inh inactive.
COc1cccc(OCC(=O)NNC(=O)c2cccs2)c1 was read as bIAP act inactive, hIAP act inactive, hIAP inh inactive, mIAP act inactive, mIAP inh 40.6 and bIAP inhibitor inactive.
Screening CC(c1ccccc1)N1CCn2c(nc3cc(NC(=O)NC4CCCCC4)ccc32)C1 (stereo not given) returned bIAP act 2.5 and bIAP inhibitor inactive.

High-throughput results as filed in PubChem BioAssay.
